From ChEMBL document CHEMBL4382250, “Structure-based exploration and pharmacological evaluation of N-substituted piperidin-4-yl-methanamine CXCR4 chemokine receptor antagonists” (Eur J Med Chem, 2019)
The source made the active and inactive calls. No cut-off for these calls is given here.

Experiments:
[1] = molecular target: T1, C-X-C chemokine receptor type 4 (Homo sapiens, UniProt P61073); experiment: Competitive antagonist activity at human CXCR4 receptor expressed in HEK293T cells co-expressing galphai1 assessed as inhibition of CXCL12-induced receptor activation up to 100 uM preincubated for 30 mins followed by CXCL12 addition and measured after 20 mins by FRET assay; type: cell-based
In short: (§1)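 HEK293T transfected (Effectene) with CXCR4 and a Gαi1 FRET sensor, seeded on poly-D-lysine, read 24 h later at 37 °C in HEPES buffer pH 7.3. Antagonist at 0.1, 1, 10 or 100 µM (final, from DMSO) for 30 min, 5 min pre-read, then increasing CXCL12, FRET read 20 min (ex 420, em 485/540 nm). CXCL12 curves built per antagonist level; 3–5 repeats.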

[2] = molecular target: T1, C-X-C chemokine receptor type 4; experiment: Displacement of [125I]-CXCL12 from human CXCR4 receptor expressed in HEK293T cell membranes after 2 hrs by scintillation counting analysis
In short: (§2)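 Membranes (5 µg/well) from HEK293T transiently transfected with hCXCR4, incubated 2 h at 25 °C with 50 pM ¹²⁵I-CXCL12 in HEPES pH 7.4 buffer with CaCl₂, MgCl₂, NaCl, 1% BSA. Filtration through PEI-soaked GF/C, then scintillation counting. Non-specific binding defined by 10⁻⁵ M IT1t; three-parameter fit for pIC₅₀. Single-point displacement at 100 μM vs IT1t (100%). N = 3, triplicate.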

[3] = molecular target: T1, C-X-C chemokine receptor type 4; experiment: Displacement of [125I]-CXCL12 from human CXCR4 receptor expressed in HEK293T cell membranes at 63 uM after 2 hrs by scintillation counting analysis relative to IT1t
In short: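 hCXCR4 membranes from transiently transfected HEK293T, competing against ¹²⁵I-CXCL12 at 40 pM, 2 h at 25 °C, filtration and scintillation counting. Percentage displacement by ligand at 63 μM relative to IT1t at 63 μM (100%). N = 3, triplicate.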

[4] = molecular target: T1, C-X-C chemokine receptor type 4; experiment: Displacement of [125I]-CXCL12 from human CXCR4 receptor expressed in HEK293T cell membranes at 100 uM after 2 hrs by scintillation counting analysis relative to IT1t; in short: as §2
[5] = molecular target: T1, C-X-C chemokine receptor type 4; experiment: Antagonist activity at human DEF3-RLuc fused CXCR4 receptor expressed in HEK293T cells co-expressing DEF3-Beta-arrestin-2-mVenus assessed as inhibition of CXCL12-induced beta-arrestin2 recruitment at 100 uM preincubated for 60 mins followed by CXCL12 addition measured after 20 mins by BRET assay relative to IT1t; type: cell-based
In short: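 HEK293T cells transiently co-transfected (PEI) with hCXCR4-RLuc and β-arrestin-2-mVenus, assayed two days later in HBSS. Compound given 60 min before 10 nM CXCL12 with 5 µM coelenterazine-h; RLuc (480 nm) and 540 nm read after 20 min. BRET ratio expressed as fold over vehicle. Single-concentration inhibition at 100 μM, IT1t as 100%. N = 3, triplicate.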

[6] = molecular target: T1, C-X-C chemokine receptor type 4; experiment: Antagonist activity at human DEF3-RLuc fused CXCR4 receptor expressed in HEK293T cells co-expressing DEF3-Beta-arrestin-2-mVenus assessed as inhibition of CXCL12-induced beta-arrestin2 recruitment preincubated for 60 mins followed by CXCL12 addition measured after 20 mins by BRET assay; type: cell-based
[7] = molecular target: T1, C-X-C chemokine receptor type 4; experiment: Antagonist activity at human DEF3-fused CXCR4 receptor expressed in HEK293T cells co-expressing DAN1-HA-Galphaq/i5 assessed as inhibition of CXCL12-induced IP3 accumulation after 90 mins in presence of [3H]-myo-inositol by scintillation counting analysis; type: functional, cell-based
In short: (§3)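 HEK293T co-transfected (PEI) with CXCR4 and HA-Gαq/i5, moved next day to poly-L-lysine wells and labelled overnight with 1 µCi/mL [³H]-myo-inositol in inositol-free DMEM. Antagonist dilutions with 10 nM CXCL12, 10 mM LiCl, 0.05% BSA in HEPES saline pH 7.4, 1.5 h at 37 °C. InsP isolated on […] columns, then scintillation counted. Single-point at 100 μM vs IT1t; N ≥ 3, triplicate.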

[8] = molecular target: T1, C-X-C chemokine receptor type 4; experiment: Displacement of CXCL12-red from human NLuc-tagged CXCR4 receptor expressed in HEK293T cell membranes after 2 hrs by NanoBRET assay
In short: (§4)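 Membranes (10 µg/well) from HEK293G cells stably expressing sig-NLuc–CXCR4 (G418-selected), in HBSS pH 7.4. CXCL12-red (50 nM) and competitor added together, 2 h at 37 °C; 10 µM furimazine, emissions at 460 and >610 nm read 5 min later, BRET ratio >610/460. Normalized to buffer (0%) and IT1t (100%); N = 3, triplicate.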

[9] = molecular target: T1, C-X-C chemokine receptor type 4; experiment: Antagonist activity at human DEF3-fused CXCR4 receptor expressed in HEK293T cells co-expressing DAN1-HA-Galphaq/i5 assessed as inhibition of CXCL12-induced IP3 accumulation at 100 uM after 90 mins in presence of [3H]-myo-inositol by scintillation counting analysis relative to IT1t; type: functional, cell-based; in short: as §3
[10] = molecular target: T1, C-X-C chemokine receptor type 4; experiment: Displacement of CXCL12-red from human NLuc-tagged CXCR4 receptor expressed in HEK293T cell membranes at 100 uM after 2 hrs by NanoBRET assay relative to IT1t; in short: as §4
[11] = molecular target: T1, C-X-C chemokine receptor type 4; experiment: Non-competitive antagonist activity at human CXCR4 receptor expressed in HEK293T cells co-expressing galphai1 assessed as inhibition of CXCL12-induced receptor activation up to 100 uM preincubated for 30 mins followed by CXCL12 addition and measured after 20 mins by FRET assay; type: cell-based; in short: as §1

T1 sequence (P61073 whole entry): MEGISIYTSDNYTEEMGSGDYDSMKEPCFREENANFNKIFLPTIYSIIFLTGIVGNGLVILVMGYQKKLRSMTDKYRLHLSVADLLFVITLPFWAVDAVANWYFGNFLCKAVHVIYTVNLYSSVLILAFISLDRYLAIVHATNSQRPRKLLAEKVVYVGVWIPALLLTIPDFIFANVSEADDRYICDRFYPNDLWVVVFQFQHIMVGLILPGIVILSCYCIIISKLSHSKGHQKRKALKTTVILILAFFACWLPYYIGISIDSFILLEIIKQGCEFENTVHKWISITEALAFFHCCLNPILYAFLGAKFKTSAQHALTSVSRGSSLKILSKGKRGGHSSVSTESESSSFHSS

SMILES	IC50 [2] [nM]	inhibition [4] [%]	further results
c1cc(CN2CCCNCCNCCCNCC2)ccc1CN1CCCNCCNCCCNCC1			inhibition [1]: Active
CN(C)CCCNCc1ccc(Cl)c(Cl)c1	> 10000		inhibition [3]: 70%
Cc1cccc(CNCC2CCN(Cc3ccc(Cl)cc3)CC2)c1	10000	86	
Clc1ccccc1CN1CCC(CNCc2ccc3ccccc3c2)CC1	501	78	
NCC1CCN(CC2CCCCC2)CC1	> 10000	59	
Clc1ccccc1CN1CCC(CNCc2cccnc2)CC1	2000	89	
Cc1ccc(CNCC2CCN(Cc3ccccc3Cl)CC2)cc1	1000	62	
NCC1CCN(Cc2ccc(Cl)c(Cl)c2)CC1	> 10000	67	
NCC1CCN(Cc2ccccc2Cl)CC1	10000		inhibition [3]: 69%
CCCNCC1CCN(Cc2ccccc2C)CC1			inhibition [3]: > 50%
Clc1cccc(CNCC2CCN(Cc3ccccc3Cl)CC2)c1	316	65	
Clc1ccccc1CN1CCC(CNCC2CCCCC2)CC1	3160	77	
Clc1ccccc1CN1CCC(CNCc2ccccc2)CC1	316	87	inhibition [5]: 103%; IC50 [6]: 3.98 µM; IC50 [7]: 2000 nM; inhibition [7]: Dose-dependent effect; IC50 [8]: 794 nM; inhibition [1]: Active; inhibition [9]: 93%; inhibition [10]: 84%
Clc1ccccc1CN1CCC(CNCc2cccc(-c3ccccc3)c2)CC1	501	98	inhibition [5]: 102%; IC50 [6]: 2.51 µM; IC50 [7]: 1260 nM; inhibition [7]: Dose-dependent effect; IC50 [8]: 631 nM; inhibition [11]: Active; inhibition [9]: 94%; inhibition [10]: 98%
Clc1ccccc1CN1CCC(CNCc2cccc(Cl)c2Cl)CC1	2510	13	
COc1ccccc1CN1CCC(CNCc2cccc(C)c2)CC1	794	84	
CCc1cccc(CNCC2CCN(Cc3ccccc3OC)CC2)c1	794	81	
Clc1ccccc1CN1CCC(CNCc2ccc3c(c2)OCO3)CC1	251	72	

SMILES	IC50 [2] [nM]	inhibition [4] [%]	further results
Cc1ccccc1CN1CCC(CN)CC1	> 10000	81	
Cc1ccccc1CNCC1CCN(Cc2ccccc2Cl)CC1	251	72	
Oc1ccc(CNCC2CCN(Cc3ccccc3Cl)CC2)cc1	316	98	
Cc1cccc(CNCC2CCN(Cc3c(Cl)cccc3Cl)CC2)c1	251	60	
COc1ccccc1CN1CCC(CN)CC1	> 10000	67	
c1ccc(CNCC2CCN(Cc3ccccc3)CC2)cc1	10000	72	
COc1ccccc1CN1CCC(CNCc2ccccc2)CC1	2510	85	
COc1ccc(CNCC2CCN(Cc3ccccc3Cl)CC2)cc1	1260	88	
Clc1ccc(CNCC2CCN(Cc3ccccc3Cl)CC2)cc1	631	80	
Cc1cccc(CNCC2CCN(Cc3cccc(Cl)c3)CC2)c1	2510	86	
Clc1ccccc1CNCC1CCN(Cc2ccccc2Cl)CC1	200	80	
Oc1ccc(CN2CCC(CNCc3ccccc3)CC2)cc1	> 10000	65	IC50 [6]: > 31.6 µM; IC50 [7]: > 31600 nM
Cc1cccc(CNCC2CCN(Cc3ccccc3Cl)CC2)c1	158	63	inhibition [5]: 97%; IC50 [6]: 3.16 µM; IC50 [7]: 1000 nM; inhibition [7]: Dose-dependent effect; IC50 [8]: 1000 nM; inhibition [11]: Active; inhibition [9]: 87%; inhibition [10]: 73%
CCC[C@H](C)c1cc(CN(C)C)c(O)cc1CN(C)C			inhibition [3]: > 50%
Clc1ccccc1CN1CCC(CNCc2c[nH]cn2)CC1	1000	96	
Cc1cccc(CNCC2CCN(Cc3cccc(Cl)c3Cl)CC2)c1	794	74	
NCCC1CCN(Cc2ccccc2Cl)CC1	> 10000	56	
